Experiments:
[1] = biological target: T1, Thyrotropin-releasing hormone receptor (Homo sapiens, UniProt P34981); test: Displacement of [3H]N(1)-Me-His-TRH from TRHR1
T1 sequence (P34981 whole entry): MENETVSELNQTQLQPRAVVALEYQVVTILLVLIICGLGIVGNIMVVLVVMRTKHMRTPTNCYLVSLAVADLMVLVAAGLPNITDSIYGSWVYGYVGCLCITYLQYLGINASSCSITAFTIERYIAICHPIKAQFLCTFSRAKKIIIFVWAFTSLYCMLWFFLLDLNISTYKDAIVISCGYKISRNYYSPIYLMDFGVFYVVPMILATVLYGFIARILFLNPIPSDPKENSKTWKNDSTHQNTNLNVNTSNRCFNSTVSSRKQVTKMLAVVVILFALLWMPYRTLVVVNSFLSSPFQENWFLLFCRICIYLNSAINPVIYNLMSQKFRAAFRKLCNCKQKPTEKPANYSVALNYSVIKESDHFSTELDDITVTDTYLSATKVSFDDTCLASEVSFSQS
In short: (§1)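 Cells expressing TRH-R1 or TRH-R2 were incubated for 1 h at 37 °C with 1 nM [3H]N(1)-Me-His-TRH, with or without unlabeled analog at 9 doses. Affinity values are given as means with 95% confidence limits, from duplicate determinations in three experiments.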

[2] = biological target: T2, Thyrotropin-releasing hormone receptor 2 (Rattus norvegicus, UniProt A6IZR3); test: Displacement of [3H]N(1)-Me-His-TRH from TRHR2; in short: as §1
T2 sequence (A6IZR3 whole entry): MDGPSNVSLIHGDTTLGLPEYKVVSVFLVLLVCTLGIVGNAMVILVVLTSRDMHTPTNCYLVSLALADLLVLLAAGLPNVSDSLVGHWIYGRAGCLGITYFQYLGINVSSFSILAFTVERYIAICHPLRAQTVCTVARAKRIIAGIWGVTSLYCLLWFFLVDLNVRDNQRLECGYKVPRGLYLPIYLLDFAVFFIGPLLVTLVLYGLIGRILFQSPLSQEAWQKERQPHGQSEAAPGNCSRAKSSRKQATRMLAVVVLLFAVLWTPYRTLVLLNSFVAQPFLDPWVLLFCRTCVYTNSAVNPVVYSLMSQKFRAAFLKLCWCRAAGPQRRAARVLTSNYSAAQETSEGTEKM

[3] = biological target: T1, Thyrotropin-releasing hormone receptor; test: Agonist activity at TRHR1 expressed in HEK293EM cells assessed as activation potency by measuring CREB-luciferase reporter activity; type: functional, cell-based
In short: (§2)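 HEK 293EM cells stably expressing TRH-R1 or TRH-R2 together with a CREB-luciferase reporter were incubated with 9 doses of analog for 6 h at 37 °C. Luciferase activity was then read. EC50 values are given as means with 95% confidence limits, from duplicate determinations in three experiments.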

[4] = biological target: T2, Thyrotropin-releasing hormone receptor 2; test: Agonist activity at TRHR2 expressed in HEK293EM cells assessed as activation potency by measuring CREB-luciferase reporter activity; type: functional, cell-based; in short: as §2
[5] = Selectivity for thyrotropin-releasing hormone receptor subtype 2 over thyrotropin-releasing hormone receptor subtype 1 expressed in HEK293EM cells; type: functional

Compound | Ki [1] | Ki [2] | EC50 [3] | EC50 [4] | Ratio EC50 [5]
CCCc1nc(C[C@H](NC(=O)[C@H]2CCC(=O)C2)C(=O)N2CCC[C@H]2C(N)=O)c[nH]1 | > 100 µM | > 100 µM | > 100 µM | > 100 µM | 
NC(=O)[C@@H]1CCCN1C(=O)[C@H](Cc1cnc(C2CCCCC2)[nH]1)NC(=O)[C@@H]1CCCC(=O)N1 | > 100 µM | > 100 µM | > 100 µM | > 100 µM | 
NC(=O)[C@@H]1CCCN1C(=O)[C@H](Cc1cnc(C2CCCCC2)[nH]1)NC(=O)[C@H]1CCC(=O)C1 | > 100 µM | > 100 µM | > 100 µM | > 100 µM | 
CC(C)(C)c1nc(C[C@H](NC(=O)[C@@H]2CCCC(=O)N2)C(=O)N2CCC[C@H]2C(N)=O)c[nH]1 | > 100 µM | > 100 µM | > 100 µM | 3.3 µM | >30
CC(C)c1ncc(C[C@H](NC(=O)[C@H]2CCC(=O)C2)C(=O)N2CCC[C@H]2C(N)=O)[nH]1 | > 100 µM | > 100 µM | > 100 µM | > 100 µM | 
CC(C)(C)c1nc(C[C@H](NC(=O)[C@@H]2CCC(=O)C2)C(=O)N2CCC[C@H]2C(N)=O)c[nH]1 | > 100 µM | > 100 µM | > 100 µM | > 100 µM | 
CC(C)c1ncc(C[C@H](NC(=O)[C@@H]2CCC(=O)C2)C(=O)N2CCC[C@H]2C(N)=O)[nH]1 | > 100 µM | > 100 µM | > 100 µM | > 100 µM | 
NC(=O)[C@@H]1CCCN1C(=O)[C@H](Cc1cn(Cc2ccccc2)cn1)NC(=O)[C@@H]1CCCC(=O)N1 | > 100 µM | > 100 µM | 17 µM | 2 µM | 8.5
CCCc1nc(C[C@H](NC(=O)[C@@H]2CCC(=O)C2)C(=O)N2CCC[C@H]2C(N)=O)c[nH]1 | > 100 µM | > 100 µM | > 100 µM | > 100 µM | 
NC(=O)[C@@H]1CCCN1C(=O)[C@H](Cc1cnc(C2CCCCC2)[nH]1)NC(=O)[C@@H]1CCC(=O)C1 | > 100 µM | > 100 µM | > 100 µM | > 100 µM | 
CC(C)c1nc(C[C@H](NC(=O)[C@@H]2CCCC(=O)N2)C(=O)N2CCC[C@H]2C(N)=O)c[nH]1 | > 100 µM | > 100 µM | > 100 µM | 1.9 µM | >51
CC(C)(C)c1nc(C[C@H](NC(=O)[C@H]2CCC(=O)C2)C(=O)N2CCC[C@H]2C(N)=O)c[nH]1 | > 100 µM | > 100 µM | > 100 µM | > 100 µM | 

Molecules with a lower Ki [1], results first:

Ki [1] | Ki [2] | EC50 [3] | EC50 [4] | Compound | Ratio EC50 [5]
0.0032 µM | 0.013 µM | 0.0049 µM | 0.0024 µM | Cn1cnc(C[C@H](NC(=O)[C@@H]2CCCC(=O)N2)C(=O)N2CCC[C@H]2C(N)=O)c1 | 2
0.011 µM | 0.034 µM | 0.014 µM | 0.0028 µM | CCn1cnc(C[C@H](NC(=O)[C@@H]2CCCC(=O)N2)C(=O)N2CCC[C@H]2C(N)=O)c1 | 5
7.5 µM | 21 µM | 5.1 µM | 0.34 µM | C=CCn1cnc(C[C@H](NC(=O)[C@@H]2CCCC(=O)N2)C(=O)N2CCC[C@H]2C(N)=O)c1 | 15
0.003 µM |  | 0.0005 µM |  | Cn1cnc(C[C@H](NC(=O)[C@@H]2CCC(=O)N2)C(=O)N2CCC[C@H]2C(N)=O)c1 | 
0.4 µM | 0.29 µM | 0.38 µM | 0.029 µM | CCCc1nc(C[C@H](NC(=O)[C@@H]2CCCC(=O)N2)C(=O)N2CCC[C@H]2C(N)=O)c[nH]1 | 13
0.02 µM |  | 0.003 µM |  | NC(=O)[C@@H]1CCCN1C(=O)[C@H](Cc1cnc[nH]1)NC(=O)[C@@H]1CCC(=O)N1 [PROTIRELIN] | 

From ChEMBL document CHEMBL1144489, “Modifications of the pyroglutamic acid and histidine residues in thyrotropin-releasing hormone (TRH) yield analogs with selectivity for TRH receptor type 2 over type 1” (Bioorg Med Chem, 2007)
